Assay results: ChEMBL document CHEMBL2157880, “Synthesis, antimycobacterial and antibacterial activity of ciprofloxacin derivatives containing a N-substituted benzyl moiety” (2012)
In brackets after ≈: the same amount, converted by molar mass.

Legend:
Type in all cases: functional
[1] = system: Mycobacterium tuberculosis; experiment: Antimycobacterial activity against Mycobacterium tuberculosis H37Rv ATCC 27294 by microplate alamar blue assay
In short: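 Microplate Alamar Blue fluorescence assay on strain H37Rv ATCC 27294. MIC was the lowest concentration cutting fluorescence by ≥90% against the mean of replicate bacterium-only controls.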

[2] = system: Staphylococcus aureus; experiment: Antibacterial activity against Staphylococcus aureus ATCC 2592 after 18 to 24 hrs by NCCLS method
In short: (§1)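 Standard NCCLS (M100-S11) MIC testing against Gram-positive and Gram-negative strains. Plates were incubated at 35 °C for 18–24 h. The MIC was read as the lowest concentration giving complete inhibition of visible bacterial growth.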

[3] = system: Staphylococcus aureus; experiment: Antibacterial activity against methicillin-sensitive Staphylococcus aureus 10-11 after 18 to 24 hrs by NCCLS method; in short: as §1
[4] = system: Staphylococcus aureus; experiment: Antibacterial activity against methicillin-sensitive Staphylococcus aureus 10-13 after 18 to 24 hrs by NCCLS method; in short: as §1
[5] = system: Staphylococcus aureus; experiment: Antibacterial activity against methicillin-sensitive Staphylococcus aureus 10-14 after 18 to 24 hrs by NCCLS method; in short: as §1
[6] = system: Staphylococcus aureus; experiment: Antibacterial activity against methicillin-resistant Staphylococcus aureus 10-11 after 18 to 24 hrs by NCCLS method
In short: (§2)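 Incubated at 35 °C for 18–24 h under NCCLS (M100-S11) standards. MIC was read as the lowest concentration giving complete inhibition of visible bacterial growth.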

[7] = system: Staphylococcus aureus; experiment: Antibacterial activity against methicillin-resistant Staphylococcus aureus 10-13 after 18 to 24 hrs by NCCLS method; in short: as §2
[8] = system: Staphylococcus epidermidis; experiment: Antibacterial activity against methicillin-sensitive Staphylococcus epidermidis 10-11 after 18 to 24 hrs by NCCLS method; in short: as §1
[9] = system: Staphylococcus epidermidis; experiment: Antibacterial activity against methicillin-sensitive Staphylococcus epidermidis 10-15 after 18 to 24 hrs by NCCLS method; in short: as §2
[10] = system: Staphylococcus epidermidis; experiment: Antibacterial activity against methicillin-resistant Staphylococcus epidermidis 10-10 after 18 to 24 hrs by NCCLS method; in short: as §2
[11] = system: Staphylococcus epidermidis; experiment: Antibacterial activity against methicillin-resistant Staphylococcus epidermidis 10-13 after 18 to 24 hrs by NCCLS method; in short: as §2
[12] = system: Enterococcus faecalis; experiment: Antibacterial activity against Enterococcus faecalis 10-5 after 18 to 24 hrs by NCCLS method; in short: as §1
[13] = system: Enterococcus faecalis; experiment: Antibacterial activity against Enterococcus faecalis 10-6 after 18 to 24 hrs by NCCLS method; in short: as §1
[14] = system: Enterococcus faecalis; experiment: Antibacterial activity against Enterococcus faecalis 10-7 after 18 to 24 hrs by NCCLS method; in short: as §1
[15] = system: Enterococcus faecium; experiment: Antibacterial activity against Enterococcus faecium 10-6 after 18 to 24 hrs by NCCLS method; in short: as §1
[16] = system: Enterococcus faecium; experiment: Antibacterial activity against Enterococcus faecium 10-9 after 18 to 24 hrs by NCCLS method; in short: as §1
[17] = system: Streptococcus pneumoniae; experiment: Antibacterial activity against Streptococcus pneumoniae 10-1 after 18 to 24 hrs by NCCLS method; in short: as §1
[18] = system: Streptococcus pneumoniae; experiment: Antibacterial activity against Streptococcus pneumoniae 10-6 after 18 to 24 hrs by NCCLS method; in short: as §1
[19] = system: Klebsiella pneumoniae; experiment: Antibacterial activity against Klebsiella pneumoniae 10-2 after 18 to 24 hrs by NCCLS method; in short: as §1
[20] = system: Klebsiella pneumoniae; experiment: Antibacterial activity against Klebsiella pneumoniae 10-3 after 18 to 24 hrs by NCCLS method; in short: as §1
[21] = system: Klebsiella pneumoniae; experiment: Antibacterial activity against Klebsiella pneumoniae 10-4 after 18 to 24 hrs by NCCLS method; in short: as §1
[22] = system: Klebsiella pneumoniae; experiment: Antibacterial activity against extended spectrum beta-lactamases producing Klebsiella pneumoniae 10-1 after 18 to 24 hrs by NCCLS method; in short: as §1
[23] = system: Klebsiella pneumoniae; experiment: Antibacterial activity against extended spectrum beta-lactamases producing Klebsiella pneumoniae 10-2 after 18 to 24 hrs by NCCLS method; in short: as §1
[24] = system: Klebsiella pneumoniae; experiment: Antibacterial activity against extended spectrum beta-lactamases producing Klebsiella pneumoniae 10-3 after 18 to 24 hrs by NCCLS method; in short: as §1
[25] = system: Pseudomonas aeruginosa; experiment: Antibacterial activity against Pseudomonas aeruginosa 10-18 after 18 to 24 hrs by NCCLS method; in short: as §1
[26] = system: Staphylococcus aureus; experiment: Antibacterial activity against methicillin-resistant Staphylococcus aureus 10-15 after 18 to 24 hrs by NCCLS method; in short: as §2
[27] = system: Escherichia coli; experiment: Antibacterial activity against Escherichia coli ATCC 25922 after 18 to 24 hrs by NCCLS method; in short: as §1
[28] = system: Escherichia coli; experiment: Antibacterial activity against Escherichia coli 10-1 after 18 to 24 hrs by NCCLS method; in short: as §1
[29] = system: Escherichia coli; experiment: Antibacterial activity against Escherichia coli 10-2 after 18 to 24 hrs by NCCLS method; in short: as §1
[30] = system: Escherichia coli; experiment: Antibacterial activity against Escherichia coli 10-3 after 18 to 24 hrs by NCCLS method; in short: as §1
[31] = system: Escherichia coli; experiment: Antibacterial activity against extended spectrum beta-lactamases producing Escherichia coli 10-2 after 18 to 24 hrs by NCCLS method; in short: as §1
[32] = system: Escherichia coli; experiment: Antibacterial activity against extended spectrum beta-lactamases producing Escherichia coli 10-3 after 18 to 24 hrs by NCCLS method; in short: as §1
[33] = system: Escherichia coli; experiment: Antibacterial activity against extended spectrum beta-lactamases producing Escherichia coli 10-4 after 18 to 24 hrs by NCCLS method; in short: as §1
[34] = system: Pseudomonas aeruginosa; experiment: Antibacterial activity against Pseudomonas aeruginosa 10-5 after 18 to 24 hrs by NCCLS method; in short: as §1
[35] = system: Pseudomonas aeruginosa; experiment: Antibacterial activity against Pseudomonas aeruginosa 10-9 after 18 to 24 hrs by NCCLS method; in short: as §1
[36] = system: Pseudomonas aeruginosa; experiment: Antibacterial activity against Pseudomonas aeruginosa 10-12 after 18 to 24 hrs by NCCLS method; in short: as §1
[37] = system: Pseudomonas aeruginosa; experiment: Antibacterial activity against Pseudomonas aeruginosa 10-15 after 18 to 24 hrs by NCCLS method; in short: as §1
[38] = system: Pseudomonas aeruginosa; experiment: Antibacterial activity against Pseudomonas aeruginosa 10-20 after 18 to 24 hrs by NCCLS method; in short: as §1

Row | Compound | MIC [1] [µg/mL] | MIC [2] [µg/mL] | MIC [3] [µg/mL] | MIC [4] [µg/mL] | MIC [5] [µg/mL] | MIC [6] [µg/mL] | MIC [7] [µg/mL] | MIC [8] [µg/mL] | MIC [9] [µg/mL] | MIC [10] [µg/mL] | MIC [11] [µg/mL] | MIC [12] [µg/mL] | MIC [13] [µg/mL] | MIC [14] [µg/mL] | MIC [15] [µg/mL] | MIC [16] [µg/mL] | MIC [17] [µg/mL] | MIC [18] [µg/mL] | MIC [19] [µg/mL] | MIC [20] [µg/mL] | other results
1 | O=C(O)c1cn(C2CC2)c2cc(N3CCNCC3)c(F)cc2c1=O [CIPROFLOXACIN] | 0.5 (≈ 1.51 µM) | 0.25 (≈ 0.754 µM) | 0.5 (≈ 1.51 µM) | 0.5 (≈ 1.51 µM) | 0.5 (≈ 1.51 µM) | 32 (≈ 96.6 µM) | 128 (≈ 386 µM) | 0.5 (≈ 1.51 µM) | 8 (≈ 24.1 µM) | 8 (≈ 24.1 µM) | 16 (≈ 48.3 µM) | 8 (≈ 24.1 µM) | 64 (≈ 193 µM) | 16 (≈ 48.3 µM) | 1 (≈ 3.02 µM) | 16 (≈ 48.3 µM) | 2 (≈ 6.04 µM) | 32 (≈ 96.6 µM) | 32 (≈ 96.6 µM) | 0.25 (≈ 0.754 µM) | MIC [21]: 32 µg/mL (≈ 96.6 µM); MIC [22]: 32 µg/mL (≈ 96.6 µM); MIC [23]: 32 µg/mL (≈ 96.6 µM); MIC [24]: 32 µg/mL (≈ 96.6 µM); MIC [25]: 1 µg/mL (≈ 3.02 µM)
2 | COc1ccc(OC)c(CN2CCN(c3cc4c(cc3F)c(=O)c(C(=O)O)cn4C3CC3)CC2)c1 | > 32 | 0.5 (≈ 1.04 µM) | 0.5 (≈ 1.04 µM) | 0.5 (≈ 1.04 µM) | 1 (≈ 2.08 µM) | 32 (≈ 66.5 µM) | 32 (≈ 66.5 µM) | 1 (≈ 2.08 µM) | 16 (≈ 33.2 µM) | 16 (≈ 33.2 µM) | 16 (≈ 33.2 µM) | 16 (≈ 33.2 µM) | 128 (≈ 266 µM) | 16 (≈ 33.2 µM) | 16 (≈ 33.2 µM) | 16 (≈ 33.2 µM) | 8 (≈ 16.6 µM) | 64 (≈ 133 µM) | > 128 | 16 (≈ 33.2 µM) | MIC [26]: 16 µg/mL (≈ 33.2 µM); MIC [27]: 1 µg/mL (≈ 2.08 µM); MIC [28]: > 128 µg/mL; MIC [29]: 64 µg/mL (≈ 133 µM); MIC [30]: 16 µg/mL (≈ 33.2 µM); MIC [31]: > 128 µg/mL; MIC [32]: > 128 µg/mL; MIC [33]: > 128 µg/mL; MIC [21]: > 128 µg/mL; MIC [22]: > 128 µg/mL; MIC [23]: > 128 µg/mL; MIC [24]: > 128 µg/mL; MIC [34]: 16 µg/mL (≈ 33.2 µM); MIC [35]: 16 µg/mL (≈ 33.2 µM); MIC [36]: 8 µg/mL (≈ 16.6 µM); MIC [37]: 16 µg/mL (≈ 33.2 µM); MIC [25]: 16 µg/mL (≈ 33.2 µM); MIC [38]: 32 µg/mL (≈ 66.5 µM)
3 | O=C(O)c1cn(C2CC2)c2cc(N3CCN(Cc4ccc(OCc5ccccc5)cc4)CC3)c(F)cc2c1=O | 32 (≈ 60.7 µM) | 4 (≈ 7.58 µM) | 0.25 (≈ 0.474 µM) | 0.5 (≈ 0.948 µM) | 0.5 (≈ 0.948 µM) | 32 (≈ 60.7 µM) | 128 (≈ 243 µM) | 1 (≈ 1.9 µM) | 32 (≈ 60.7 µM) | 16 (≈ 30.3 µM) | 32 (≈ 60.7 µM) | 8 (≈ 15.2 µM) | 64 (≈ 121 µM) | 32 (≈ 60.7 µM) | 8 (≈ 15.2 µM) | 32 (≈ 60.7 µM) | 8 (≈ 15.2 µM) | 32 (≈ 60.7 µM) | > 128 | 32 (≈ 60.7 µM) | MIC [26]: 128 µg/mL (≈ 243 µM); MIC [27]: 1 µg/mL (≈ 1.9 µM); MIC [28]: > 128 µg/mL; MIC [29]: 32 µg/mL (≈ 60.7 µM); MIC [30]: > 128 µg/mL; MIC [31]: > 128 µg/mL; MIC [32]: > 128 µg/mL; MIC [33]: > 128 µg/mL; MIC [21]: > 128 µg/mL; MIC [22]: > 128 µg/mL; MIC [23]: > 128 µg/mL; MIC [24]: > 128 µg/mL; MIC [34]: 16 µg/mL (≈ 30.3 µM); MIC [35]: 32 µg/mL (≈ 60.7 µM); MIC [36]: 32 µg/mL (≈ 60.7 µM); MIC [37]: 128 µg/mL (≈ 243 µM); MIC [25]: 64 µg/mL (≈ 121 µM); MIC [38]: 32 µg/mL (≈ 60.7 µM)
